# Test results from PubChem BioAssay AID624268 (The Scripps Research Institute Molecular Screening Center, 2012).
# In all, about 360,000 compounds went through this assay and about 1,500 (0.42%) were called active. The full list was thinned out, with actives kept by preference. A number with no mark means an inactive call.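 Rule for the calls: active = inhibition above a per-plate cutoff of the control wells' mean inhibition plus 3 SD (cut at about 5.5% in these data); inactive = the rest.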
# Tested on: methionyl-tRNA synthetase (Trypanosoma brucei brucei)
# Test: inhibition of trypanosome methionyl-tRNA synthetase – biochemical, luminescence, primary screen (AID 624268);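 note: 0% = DMSO wells median and 100% = median of wells with control inhibitor compound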
# Conditions: purified T. brucei MetRS, ATP depletion, Kinase-Glo luminescence; at 11.9 µM; hits give high values
# Outline: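 Measured by: Kinase-Glo luciferase luminescence reporting remaining unconsumed ATP. Material: purified T. brucei MetRS enzyme. Doses: 11.9 µM compound single dose, 0.9% DMSO. Medium: HEPES buffer containing pyrophosphatase, BSA, spermine, DTT. Times: 15 min preincubation, 2 h reaction, all 25 °C. Reagent: methionine, ATP and bulk E. coli tRNA.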
row,Structure (SMILES),inhibition
1,Cc1ccc(S(=O)(=O)N(C)C)cc1NC(=O)c1ccccc1Br,-0.6%
2,O=C1c2ccccc2[C@@H]2C[C@@H](O)[C@H](Nc3ccccc3Cl)CCN12,-0.62%
3,COc1ccc(CCNC(=O)C2CC3Cn4c(nc5cc(C)c(C)cc54)C3N2C)cc1 (configuration not stated),0.64%
4,COc1cccc(NC(=O)N2CCC(NC(=O)C(Cc3cccc(C)c3)NC(C)=O)CC2)c1 (configuration not stated),-0.33%
5,O=c1cnnc(Nc2ccccc2F)[nH]1,0.6%
6,O=C(NNS(=O)(=O)c1ccc(F)cc1)C1CCCCC1,-0.24%
7,O=S(=O)(c1ccccc1)c1nc(-c2ccccc2)oc1NCCCN1CCOCC1,0.27%
8,Nc1ccccc1Sc1cc(Cl)nnc1Cl,1.75%
9,CCCCN(C)Cc1c(C)[nH]c2ccc(Cl)cc2c1=O,47% (active)
10,C=CCN1CCN(C(=O)CCCc2ccccc2)CC1,0.23%
11,COc1cccc(C(CC(=O)NCCN2CCOCC2)NS(=O)(=O)c2ccc(C)cc2)c1OC (configuration not stated),-0.3%
12,CCO[C@@H]1OC(C(=O)NCc2nc3ccccc3[nH]2)=C[C@H](C2CCCCC2)[C@H]1CCCO,15.3% (active)
13,CCn1c(SCC(=O)Nc2ccccc2F)nc2c(c1=O)SC(C)C2 (configuration not stated),-0.06%
14,C[N+](C)(C)CCOP(=O)([O-])OC[C@H](O)CO,-0.22%
15,CC(C)(C)c1ccc(/C=C2\SC(=O)N=C2N)cc1,19.9% (active)
16,CC(CCN1CCN=C1N(C)C)c1ccccc1 (configuration not stated),-0.2%
17,CC(=O)Nc1ccc(NC(=O)[C@@H](NC(=O)c2cccc(C)c2)C(C)C)cc1,-0.8%
18,CCN(CC)CCNC(=O)c1ccc(NC(=O)c2c(F)cccc2Cl)cc1,-0.39%
19,CCc1ccc(S(=O)(=O)NCC(O)COc2ccc(OC)cc2)cc1 (configuration not stated),-0.05%
20,COc1ccc(OC)c(NC(=O)Cn2c(=O)oc3ccccc32)c1,-0.7%
21,c1ccc(-c2ccc3c(c2)NC(C2Nc4cc(-c5ccccc5)ccc4O2)O3)cc1 (configuration not stated),-0.77%
22,CCN(CC)S(=O)(=O)c1ccc2nc(COC(=O)c3n[nH]c4ccccc34)[nH]c2c1,-0.9%
23,O=C1CCCN1CCCNc1ncnc2c1[nH]c1ccccc12,37.3% (active)

row,Structure (SMILES),inhibition
1,CCC(=O)N1CCC(C)(C(=O)Nc2cc(OC)c(OC)c(OC)c2)C1 (configuration not stated),0.06%
2,Cc1ccc(N(C(=O)C(F)(F)F)C(C(=O)NC2CCCCC2)c2ccncc2)cc1C (configuration not stated),-0.39%
3,Cc1ccc(NN=C2C(=O)OC(C)(C)OC2=O)c(C)c1,0.27%
4,CCN(CC(=O)Nc1c(F)cccc1F)C(=O)C1CCC1,-0.09%
5,CC(C)OCCCNc1ncnc2c1[nH]c1ccc(F)cc12,85.6% (active)
6,COCCn1c(SC(C)C(=O)NC2CC2)nnc1-c1cccc(C)c1 (configuration not stated),-0.37%
7,O=C(Nc1ccccc1)Nc1nnc(COc2ccccc2F)s1,17.3% (active)
8,Cn1c(=O)c2c(nc(N3CCOCC3)n2CCNC2=NCCC2)n(C)c1=O,0.1%
9,O=C(NNC(=O)c1ccc(Cl)cc1Cl)c1cccs1,-0.62%
10,CCCCc1nnc(NC(=O)CS(=O)(=O)Cc2ccccc2)s1,-0.35%
11,Cc1c(NC(=O)Nc2cccc([N+](=O)[O-])c2)c(=O)n(-c2ccccc2)n1C,-0.43%
12,O=C(Oc1cccc(N2C(=O)C3C4c5ccccc5C(c5ccccc54)C3C2=O)c1)c1ccco1 (configuration not stated),0.29%
13,CCOC(=O)C(=CNNc1ccsc1C(=O)OC)C(=O)OCC,0.74%
14,Cn1c(CCCOc2ccc(Cl)cc2Cl)n[nH]c1=S,7.11% (active)
15,O=C(/C(=N\O)n1cncn1)c1ccc(Br)cc1Br,17.9% (active)
16,CN(C(=O)CSc1nnc(-c2ccc3c(c2)OCO3)o1)C1CCS(=O)(=O)C1 (configuration not stated),-0.28%
17,C/C(=N\Nc1nc2ccccc2[nH]1)c1cccs1,2.21%
18,COC(=O)[C@H](CCSC)NC(=O)Nc1ccc(OC)cc1,-0.05%
19,COC(=O)CN1C(=S)N(c2ccccc2)C(=O)C1CC(=O)Nc1ccc(Cl)cc1 (configuration not stated),12% (active)
20,O=S(=O)(NCc1cccnc1)c1ccc(Cl)nc1,-1.09%
21,O=C(O)CCn1c(O)c(C=C2N=c3ccccc3=N2)sc1=S,7.5% (active)
22,Cc1ccc2[nH]cc(CCCN3C(=O)c4ccccc4C3=O)c2c1,-0.1%
23,Clc1ccc(-c2cc(-c3ccccn3)on2)c(Cl)c1,0.55%

row,Structure (SMILES),inhibition
1,CCCCCCCC[n+]1cccc(C(=O)N2c3c(nc(N)[nH]c3=O)NC(C)C2C)c1 (configuration not stated),14.2% (active)
2,O=C(NNC(=O)c1ccc(-n2cncn2)c([N+](=O)[O-])c1)c1ccccc1,17.1% (active)
3,O=C(CSc1nc2ccccc2[nH]1)N/N=C/C=C\c1ccccc1[N+](=O)[O-],9.68% (active)
4,COc1ccc(CCNC(=O)CCc2ccccc2O)cc1OC,-0.3%
5,O=C(CN1CCC(NC(=O)Nc2ccccc2)CC1)Nc1cccc([N+](=O)[O-])c1,0.83%
6,CCN=c1sc(C(=O)Nc2ccccc2)c(C)n1CC,0.54%
7,O=C(COC(=O)c1ncc(Cl)c(Cl)c1Cl)NNC(=O)c1ccccc1,-0.19%
8,O=C(CSc1nnc(-c2c[nH]c3ccccc23)o1)c1ccccc1,0.1%
9,Cc1cc(Nc2cccc(F)c2)n2ncnc2n1,0.76%
10,O=C(CCC1CCCCC1)Nc1cc(C(F)(F)F)ccc1N1CCOCC1,0.04%
11,Cc1cc(O)c(NC(=O)c2ccc(C)c([N+](=O)[O-])c2)cc1C,-1.17%
12,CCOc1ccc(C(C(=O)NC2CCCC2)N(C(=O)c2snc(C(N)=O)c2N)C2CCCC2)cc1 (configuration not stated),-0.03%
13,NC1=NC(=O)S/C1=C\c1ccc(O)cc1,22.9% (active)
14,O=C(Nc1ccccc1Cl)/C(Cl)=C(\Cl)S(=O)c1ccccc1 (configuration not stated),-0.49%
15,COCCCNCCOCCOc1ccc(Cl)cc1Br,1.56%
16,O=C1COc2ccc(NC(=O)N3CCN(c4ccc(F)cc4)CC3)cc2N1,-0.82%
17,OCCC1CN(Cc2cccn2-c2nccs2)CCN1CCc1ccccc1 (configuration not stated),-0.69%
18,CCCCCn1nnnc1C1c2ccccc2C(=O)N1Cc1ccco1 (configuration not stated),-0.27%
19,CCOc1ccc2c(c1)c(=O)c(S(=O)(=O)c1ccc(C)cc1)cn2CC,-0.11%
20,CC(=O)Nc1cc(-c2cccc(CO)c2)cn2c(-c3cccc(C(F)(F)F)c3)cnc12,-0.15%
21,O=C(Nc1ccc(S(=O)(=O)Nc2ncccn2)cc1)c1cncc(Br)c1,64.2% (active)
22,CC(C)NC(=O)CSc1ccccc1C(=O)NCc1ccc2c(c1)OCO2,-0.69%
23,O=C(NCCOc1ccccc1F)Nc1ccc(Br)cc1,2.66%

row,Structure (SMILES),inhibition
1,O=C(COC(=O)CCCSc1nc2ccccc2[nH]1)Nc1ccc(Oc2ccccc2)cc1,-0.54%
2,COc1ccc(CCNC(=O)COC(=O)C2CCCCC2)cc1,0.41%
3,COc1cccc(NC(=O)CN(C)C(=O)c2cc(C3CC3)nn2-c2ccccc2)c1,-0.11%
4,Cc1ccc(S(=O)(=O)c2c[nH]c3ccc(Cl)cc3c2=O)cc1,40.4% (active)
5,Brc1ccc(-c2nn[nH]n2)cc1,0.2%
6,CCOc1ccc(S(=O)(=O)N2CCCCCC2)c2ccccc12,-0.75%
7,CCOc1ccc(NC(=O)N2CC=C(n3c(=O)[nH]c4ccccc43)CC2)cc1,-0.02%
8,COc1ccc(OC)c(NC(=O)C2(C)CCN2C(=O)Cc2ccccc2)c1 (configuration not stated),-0.17%
9,CCSc1nsc(NC(=O)Nc2cccc(C(C)=O)c2)n1,-0.36%
10,Cc1c(NC(=O)CCC2CCCCC2)cc(C(=O)N2CCOCC2)cc1[N+](=O)[O-],-2.05%
11,Cc1cccc(-c2cnc(C(O)c3cc(C)cc(C)c3)[nH]2)c1 (configuration not stated),-0.08%
12,CC(C)NC(=O)c1ccc(Sc2ccccc2)c([N+](=O)[O-])c1,-1.54%
13,O=S(=O)(NCc1ccc(Cl)cc1Cl)c1cccs1,18.5% (active)
14,Cc1cc(/C=N/n2cnnc2)c(C)n1-c1ccc2ncccc2c1,0.03%
15,CCCS(=O)(=O)NC(=O)C1(C)CCCN(C(=O)c2ccnc(Cl)c2)C1 (configuration not stated),-0.05%
16,CNC[C@@H]1Oc2c(NS(C)(=O)=O)cccc2C(=O)N([C@@H](C)CO)C[C@H]1C,-0.2%
17,CCCCN1CC(C)(C)[C@H](CC(=O)Nc2ccc(Br)cc2)C1=O,0.54%
18,Cc1ccc(-c2csc(C(C#N)=C(O)CN3CCN(C(=O)c4ccco4)CC3)n2)cc1,-0.54%
19,CCCc1nnc(NC(=O)CCC(=O)NC2CC2)s1,0.11%
20,COC(=O)CCSc1cc([N+](=O)[O-])cc2c1c(C1OCCS1)nn2-c1ccccc1 (configuration not stated),-0.2%
21,CCc1c(C)n([O-])c2c([n+]1=O)CCCCC2,-0.95%
22,CC(C)(C)n1cnnc1Sc1ccc([N+](=O)[O-])cn1,-0.07%
23,CC(=O)C(CC(=O)N1CCCC1)C(=O)Nc1ccc(Cl)cc1 (configuration not stated),-0.19%
